Measurements: ChEMBL document CHEMBL1124042, “Synthesis and potential antipsychotic activity of 1H-imidazo[1,2-c]pyrazolo[3,4-e]pyrimidines” (J Med Chem, 1988)

Assays:
Mus musculus = test: Inhibition of induction of ataxia in mouse after intraperitoneal administration; assay type: functional; details: ip
[1] = target: T1, Adrenergic receptor alpha-1 (Rattus norvegicus, UniProt P15823+P23944+P43140); test: Displacement of [3H]WB-4101 from alpha-1 adrenergic receptor in rat brain; assay type: tissue-based
T1 sequence (P15823 whole entry): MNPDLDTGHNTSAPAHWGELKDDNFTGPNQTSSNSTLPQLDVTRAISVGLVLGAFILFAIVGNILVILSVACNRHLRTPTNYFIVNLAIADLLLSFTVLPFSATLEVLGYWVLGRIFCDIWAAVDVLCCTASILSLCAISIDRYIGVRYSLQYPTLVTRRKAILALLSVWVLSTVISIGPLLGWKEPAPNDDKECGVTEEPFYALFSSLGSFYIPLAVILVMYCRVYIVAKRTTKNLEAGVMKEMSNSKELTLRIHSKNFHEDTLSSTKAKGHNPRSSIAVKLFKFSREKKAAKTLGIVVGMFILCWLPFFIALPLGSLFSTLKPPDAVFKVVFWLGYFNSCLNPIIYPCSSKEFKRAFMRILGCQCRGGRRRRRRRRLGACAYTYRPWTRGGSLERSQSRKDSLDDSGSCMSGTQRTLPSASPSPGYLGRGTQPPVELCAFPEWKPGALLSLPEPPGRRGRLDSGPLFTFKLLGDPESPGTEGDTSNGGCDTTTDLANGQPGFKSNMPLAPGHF
T1 sequence (P23944 whole entry): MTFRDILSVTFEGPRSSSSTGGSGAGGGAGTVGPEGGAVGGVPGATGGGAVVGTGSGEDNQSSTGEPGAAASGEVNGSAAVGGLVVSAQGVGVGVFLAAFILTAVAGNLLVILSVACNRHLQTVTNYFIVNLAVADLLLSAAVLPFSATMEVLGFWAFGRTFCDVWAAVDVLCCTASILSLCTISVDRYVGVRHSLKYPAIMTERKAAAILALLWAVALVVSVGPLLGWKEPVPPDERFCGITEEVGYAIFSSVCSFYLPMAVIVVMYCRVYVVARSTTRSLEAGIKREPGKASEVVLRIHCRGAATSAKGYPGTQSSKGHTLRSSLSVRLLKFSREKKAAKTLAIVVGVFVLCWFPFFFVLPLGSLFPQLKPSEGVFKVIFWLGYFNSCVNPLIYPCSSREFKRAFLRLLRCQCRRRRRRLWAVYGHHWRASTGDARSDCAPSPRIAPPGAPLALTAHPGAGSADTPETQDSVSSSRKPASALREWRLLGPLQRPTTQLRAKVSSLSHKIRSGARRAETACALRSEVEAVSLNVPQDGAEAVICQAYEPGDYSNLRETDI
T1 sequence (P43140 whole entry): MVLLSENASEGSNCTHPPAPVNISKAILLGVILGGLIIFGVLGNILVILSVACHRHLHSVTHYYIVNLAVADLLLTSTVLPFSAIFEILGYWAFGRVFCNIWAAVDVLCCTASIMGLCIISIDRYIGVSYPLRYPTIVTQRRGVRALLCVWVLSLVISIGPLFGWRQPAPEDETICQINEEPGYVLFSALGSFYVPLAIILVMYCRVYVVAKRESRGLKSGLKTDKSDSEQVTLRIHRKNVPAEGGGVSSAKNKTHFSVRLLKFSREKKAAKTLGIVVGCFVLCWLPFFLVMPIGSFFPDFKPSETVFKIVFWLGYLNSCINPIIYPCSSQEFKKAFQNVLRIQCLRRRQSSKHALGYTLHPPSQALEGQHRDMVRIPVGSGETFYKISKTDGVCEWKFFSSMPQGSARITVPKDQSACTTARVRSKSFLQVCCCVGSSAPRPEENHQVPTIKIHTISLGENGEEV
Method in brief: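 Rat brain radioligand displacement binding. IC50 values (μM) were derived by nonlinear regression from four or five concentrations of compound.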

IC50 [1]: > 10 µM
SMILES: CCC1CN2C(C)=Nc3c(C)nn(C)c3C2=N1 (configuration not stated)
ED50 (Mus musculus): > 100 mg/kg
